This is a sample that favours compounds with a hit; in the whole collection about 1.9% have one here.
CHRM5 agonist: agonists of human muscarinic M5 receptor (CHRM5) | P08912 | CHO-K1 hM5 cells, Fluo-8 calcium fluorescence; 0% DMSO wells, 100% maximal acetylcholine response | activation, % at 3 µM | hit rate 0.19% among 360,000 | AID 624037;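 active means activation above the run's mean over test compounds plus 3 SD, cut at about 23% in these data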;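 further: signal is peak over basal fluorescence ratio across the kinetic read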
Target sequence (P08912 whole entry, looked up): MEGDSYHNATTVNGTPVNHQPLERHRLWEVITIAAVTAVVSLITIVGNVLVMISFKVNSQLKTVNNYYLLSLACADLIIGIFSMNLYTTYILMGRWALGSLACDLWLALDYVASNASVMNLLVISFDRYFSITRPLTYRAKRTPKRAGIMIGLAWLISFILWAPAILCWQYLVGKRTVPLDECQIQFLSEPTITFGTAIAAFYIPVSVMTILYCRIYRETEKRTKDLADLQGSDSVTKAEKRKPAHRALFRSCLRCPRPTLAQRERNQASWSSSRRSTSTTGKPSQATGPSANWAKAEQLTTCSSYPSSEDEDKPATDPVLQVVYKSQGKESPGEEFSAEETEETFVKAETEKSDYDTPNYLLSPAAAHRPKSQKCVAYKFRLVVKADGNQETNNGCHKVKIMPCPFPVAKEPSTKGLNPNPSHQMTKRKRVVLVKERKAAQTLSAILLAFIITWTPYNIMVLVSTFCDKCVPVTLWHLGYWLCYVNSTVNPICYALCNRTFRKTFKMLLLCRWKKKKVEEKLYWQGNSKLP
CHRM4 antagonist: blocks acetylcholine activation of human M4 receptor | CHO-hM4 cells, ACh EC80, Fluo-8 calcium fluorescence | inhibition, % at 3 µM | hit rate 0.73% among 360,000;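 active means inhibition above its plate's cutoff, the mean inhibition of sample wells plus 3 SD, cut at about 27% in these data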
CHRM4 PAM: positive allosteric modulators of human muscarinic M4 receptor; P08173; CHO-K1 hM4/Gqi5, Fluo-8 calcium fluorescence, ACh EC20; 0% = ACh EC20, 100% = maximal ACh; activation, % at 3 µM; hit rate 0.4% among 360,000; AID 624126;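 active means activation above its plate's cutoff, the mean activation of sample wells plus 3 SD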
CHRM4 agonist: CHRM4 agonism in calcium assay; CHO-K1 hM4/Gqi5, Fluo-8 calcium fluorescence; vehicle 0%, full acetylcholine response 100%; activation, % at 3 µM; AID 624127; P08173; hit rate 0.14% among 360,000;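 active means activation above the run mean over all test wells plus 3 SD, cut at about 32% in these data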;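 further: peak over basal fluorescence ratio per well then scaled between controls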
M5 PAM: CHRM5 positive allosteric modulation | CHO-K1 hM5, Fluo-8 calcium, ACh EC20 PAM; 0% = ACh EC20, 100% = ACh EC100 | activation, % at 3 µM | hit rate 0.3% among 360,000;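 active means activation above the run cutoff, the mean activation of all test compounds plus 3 SD, cut at about 18% in these data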
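Assay system: CHO-K1 hM5 cells / Incubation: Fluo-8 loading 80 min at 37 °C plus 30 min room temperature / Technique: Fluo-8 calcium dye fluorescence, kinetic read / Repeats: single replicate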
M5 antag: blocks acetylcholine activation of human M5 receptor; inhibition, % at 3 µM; hit rate 0.59% among 360,000; P08912; CHO-hM5 cells, Fluo-8 calcium fluorescence, ACh EC80;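 active means inhibition above a per-plate cutoff, the mean of that plate's test compounds plus 3 SD, cut at about 27% in these data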
Large screens that a line does not name were inactive.

O=C1CCC/C(=N/Nc2ccc(Cl)cc2)C1	none
CSc1ccc(CN(C)C(=O)C(c2ccccc2)c2ccccc2)cc1	none
O=C(Nc1ccccc1C(=O)O)c1cc(S(=O)(=O)N2CCOCC2)c(Br)s1	CHRM4 PAM 16.4, M5 PAM 18.5
O=C(NCCN1CCOCC1)c1ccc(Cl)c(S(=O)(=O)NCc2ccccc2)c1	CHRM4 PAM 22.0
Cc1nn(C)c(C)c1N1C(=O)c2cccc3c(Br)ccc(c23)C1=O	none
COc1cc(CSc2nnnn2-c2ccc(C)cc2)cc(OC)c1OC	M5 antag 30.8
CC(C)(C)C(=O)Nc1nc2c(c(=O)[nH]1)CCCC2	CHRM4 PAM 21
Cc1ccc(S(=O)(=O)N(C)C)cc1NC(=O)C(C)N(C)Cc1sccc1C (stereo not drawn)	M5 antag 29.8
CC1=C(C(=O)Nc2cc(C(=O)NCCCOC(C)C)ccc2C)SCCO1	none
NNC(=O)C(Cc1cnc[nH]1)NC(=O)OCc1ccccc1 (stereo not drawn)	none
Cc1cc(C(=O)CSc2nnc(-c3ccccc3)n2-c2ccccc2)c(C)n1-c1ncn[nH]1	CHRM4 PAM 26
CNC(=O)C[C@@H]1C(=O)N(c2ccc(OC)cc2)CC1(C)C	none
Fc1ccc(Nc2nnc(C(F)(F)F)s2)cc1Cl	M5 antag 32
c1cc(SC2CCCCC2)cc(-c2nc3cnccn3c2NC2CCCCC2)c1	none
c1ccc(-n2nnc3ccccc32)cc1	CHRM4 antagonist 81
CCOC(=O)/C(=C/C=C1\Sc2ccccc2N1CC)C(C)=O	CHRM5 agonist 46.6
COc1cc2nc(N3CCN(C(=O)c4ccco4)CC3)nc(N)c2cc1OC	none
O=C(NCc1cccnc1)NC1(C(F)(F)F)Oc2ccccc2O1	M5 PAM 40.1
CC(C)OCCCNC(=S)N1CCC(C(=O)c2ccc(F)cc2)CC1	none
CC(C)(C)n1nnnc1C(c1cccs1)N1CCN(C/C=C/c2ccccc2)CC1 (stereo not drawn)	M5 antag 28
O=C(Cc1ccc(Br)cc1)N(Cc1ccccc1)c1ccccn1	none
CCCn1cnc2c(=O)oc3ccccc3c21	M5 PAM 30
Cc1ccc(S(=O)(=O)N2CCCCC2)cc1NC(=O)CSc1nncn1-c1ccccc1	M5 PAM 23
COc1cc(NC(=S)N2CCN(S(=O)(=O)c3ccccc3)CC2)cc(OC)c1	none
COc1ccc(-c2coc3cc(OC(C)=O)ccc3c2=S)cc1	none
O=C(NCC1CCCO1)NC1(C(F)(F)F)Oc2ccccc2O1 (stereo not drawn)	M5 PAM 35
CCOc1ccc(C(=O)NCc2ccccn2)cc1	CHRM4 PAM 31
NS(=O)(=O)c1cccc(NC(=O)c2ccccc2NS(=O)(=O)c2ccc(F)cc2)c1	none
CN1CCN(CCC(=O)N2c3ccccc3Sc3ccc(C(F)(F)F)cc32)CC1	none
COC(=O)NNC(=O)C(C)Oc1ccc(Cl)cc1Cl (stereo not drawn)	CHRM4 PAM 30
Cc1c(O)nc(SCC(=O)Nc2ccc3c4c(cccc24)CC3)n(-c2ccccc2)c1=O	none
COc1ccc(N2C(=O)C(Cl)=C(Nc3ccc(OC)cc3OC)C2=O)cc1	M5 PAM 19.2
CC(=O)N1N=C(c2ccc(Cl)cc2)OC1c1ccc(C(C)C)cc1 (stereo not drawn)	M5 PAM 33.1
Cc1cc(C)c(S(=O)(=O)Nc2ccc(C(=O)O)cc2)cc1S(=O)(=O)Nc1ccc(C(=O)O)cc1	none
NS(=O)(=O)c1ccc(NC(=S)NCc2ccco2)cc1	none
CCCOC(=O)C1[C@H]2C(=O)N(C(C)c3ccc(OC)cc3)C[C@]23C=C[C@H]1O3 (stereo partly drawn)	none
COc1ccc(N2C(=O)c3cccc4c(N(C)CCO)ccc(c34)C2=O)cc1	CHRM5 agonist 24.1
